Compound activity: PubChem, Johns Hopkins Ion Channel Center
RGS4 pot = RGS4 potentiators or activators, primary screen, cell-based, HEK293 M3R inducible RGS4, calcium flux; 310,000 tested, 0.92% active; B-score at 10 µM; carbachol calcium flux Fluo4; active compounds read low; AID 463111, 2010;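 active = B-score of the integrated calcium signal more than 4 SD below the library mean, with starting fluorescence not abnormally high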;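 note: negative B-score means reduced calcium response which marks RGS4 activation or potentiation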
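Test system: HEK293 cells with stable M3R and inducible RGS4; also added: carbachol at ECmax as muscarinic agonist stimulus; schedule: dye loading 30 min 37 °C, buffer rest 30 min RT; technique: kinetic calcium fluorescence imaging with Fluo4-AM dye, 2 µM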
MrgX1 antagonist = antagonists of human MrgX1 receptor, primary screen, HEK293 cells, Fluo-4 calcium flux; BAM8-22 antagonism; active compounds read low; 310,000 tested, 1.3% active; B-score at 10 µM; Mas-related G-protein coupled receptor member X1 (Homo sapiens), Q96LB2; AID 588676, 2011;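 active = calcium-response B-score plate-corrected more than 3 library SD below zero, starting fluorescence within 5 deviations, no agonist response on first addition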;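 note: peak minus trough fluorescence over baseline after final BAM8-22 challenge near maximal dose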
Target sequence (Q96LB2 whole entry, looked up): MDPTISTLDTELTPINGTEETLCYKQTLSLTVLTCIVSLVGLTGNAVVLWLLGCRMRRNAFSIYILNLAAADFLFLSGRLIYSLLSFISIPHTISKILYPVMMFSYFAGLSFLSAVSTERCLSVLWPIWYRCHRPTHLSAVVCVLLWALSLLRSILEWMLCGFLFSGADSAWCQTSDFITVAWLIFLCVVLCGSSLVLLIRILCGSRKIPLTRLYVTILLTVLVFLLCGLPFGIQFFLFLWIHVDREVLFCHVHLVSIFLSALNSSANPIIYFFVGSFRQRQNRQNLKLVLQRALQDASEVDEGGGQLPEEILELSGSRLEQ
MrgX1 PAM = positive allosteric modulators of MrgX1, primary screen, HEK293 cells, Fluo-4 calcium flux; B-score at 10 µM; Mas-related G-protein coupled receptor member X1 (Homo sapiens), Q96LB2; FDSS; active compounds read high; 310,000 tested, 0.63% active;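 active = plate-corrected calcium response at least 3 library SD above typical, normal starting fluorescence, not activating the receptor alone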;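 note: compound read alongside a low EC10 to EC30 dose of BAM8-22 agonist; peak minus trough fluorescence over baseline measured at the second addition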
MrgX1 agonist = agonists of human MrgX1 receptor, primary screen, HEK293 cells, Fluo-4 calcium flux. Fluo-4 calcium fluorescence, agonist mode; active compounds read high. B-score at 10 µM. 310,000 tested, 0.44% active;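 active = calcium response B-score plate-corrected fluorescence ratio at least 3 library SD, with starting fluorescence B-score inside 5 SD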
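Test system: HEK293 cells stably expressing human MrgX1 receptor; amount: 15,000 cells per well; doses: compound delivered in addition one of three; times: overnight plating before 1 h dye loading; detection: Fluo-4 NW calcium-flux fluorescence, kinetic read; read-out basis: B-scored fluorescence response ratio; controls: positive and negative controls per plate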
RGS4 inh = RGS4 inhibitors, primary screen, cell-based, HEK293 M3R inducible RGS4, calcium flux. Fluo-4 calcium flux; active compounds read high; triggered by carbachol at its EC20. B-score at 10 µM. 310,000 tested, 0.45% active;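 active = B-score, a plate-corrected calcium signal, over three deviations above library mean, with baseline fluorescence within five deviations of library mean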;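 note: RGS4 expression induced by doxycycline in cells with stable M3 receptor; B-score is computed from the integrated fluorescence ratio over baseline after carbachol; higher B-score means a larger calcium signal and so more RGS4 inhibition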
Target sequence (P49798 whole entry, looked up): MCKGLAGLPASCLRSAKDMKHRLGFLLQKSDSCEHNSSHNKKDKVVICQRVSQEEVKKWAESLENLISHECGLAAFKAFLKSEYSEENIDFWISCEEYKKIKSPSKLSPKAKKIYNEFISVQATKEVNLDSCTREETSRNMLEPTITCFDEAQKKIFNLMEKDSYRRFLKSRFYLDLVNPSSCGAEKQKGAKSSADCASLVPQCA
Of the large screens only hits and unclear results are named; the others gave an inactive call. Shown are actives, neighbours in structure and some others; about 3.5% of the full set was active somewhere.

C#CCOCCOCCOCCNc1nc(N2CCN(C(=O)[C@H]([C@@H](C)CC)n3cc([C@@H](N)CC(C)C)nn3)CC2)nc(N2CCN(C(=O)[C@H](CCCCN)n3cc([C@@H](N)CO)nn3)CC2)n1	none
O=C(CCc1nc2sc3c(c2c(=O)[nH]1)CCCC3)N1CCN(c2ccccc2)CC1	MrgX1 antagonist -7.2
Cc1cccn2c(=O)c(/C=C(\C#N)S(=O)(=O)c3ccccc3)c(N3CCN(Cc4ccccc4)CC3)nc12	RGS4 pot -7.2
CSc1ccc(S(=O)(=O)NCC(=O)OCC(=O)N(C)Cc2ccccc2)cc1[N+](=O)[O-]	none
COc1cc(/C=C2/C(=N)N3C(=NC2=O)SN=C3S(C)(=O)=O)ccc1OS(=O)(=O)c1ccccc1	MrgX1 PAM 28.4
Nc1nc(Cl)cc(NCCc2ccccc2)n1	none
Cc1cccc(C(=O)N2CCN=C2SCc2ccc([N+](=O)[O-])cc2)c1	RGS4 pot -8.6
Cc1cnc(C(=O)Nc2ccc(C)c(S(=O)(=O)N(C)C)c2)cn1	none
CC(C)OCCCNC(=O)C1CC(=O)N(CCc2ccc(F)cc2)C1 (stereo not given)	none
Cc1ccc(Nc2ccc(S(=O)(=O)N3CCOCC3)cc2[N+](=O)[O-])cc1C	MrgX1 antagonist -9.2
Cc1ccc(C)c(-n2c3nc(=O)[nH]c(=O)c-3cc3cc([N+](=O)[O-])ccc32)c1	MrgX1 agonist 34 (no result: RGS4 pot, RGS4 inh)
CCCCCCc1cc2cc(C(=O)NCc3ccccc3)c(=N)oc2cc1O	MrgX1 PAM 7
O=C(O)CC(NNC(=O)c1ccccc1)C(=O)Nc1cccc([N+](=O)[O-])c1 (stereo not given)	none
Cc1ccc(C(=O)NCC#N)cc1	none
O=C(CN1CCOCC1)Nc1ccc([N+](=O)[O-])cc1Br	none
COCCOc1ccc(C(F)(F)F)cc1NC(=O)COC(=O)c1cc([N+](=O)[O-])ccc1N1CCOCC1	none
Cc1ccsc1/C=c1\sc2ncnn2c1=O	MrgX1 PAM 6.6
COC(=O)C1=C(C)N=C2SCCC(=O)N2C1/C=C/c1ccccc1 (stereo not given)	RGS4 pot -7.4
NC(=O)CC(NC(=O)c1ccc(Br)cc1)c1ccc(NC2CCCCCC2)c([N+](=O)[O-])c1 (stereo not given)	none
CC(Oc1ccc(Cl)cc1Cl)C(=O)NNC(=O)C(=O)N1CCCC1 (stereo not given)	none
COc1ccc2c(c1OC)C(=O)N(c1cccc(/C=C/C(=O)O)c1)C2	none
Cc1ccc(C(=O)NN2C(=O)/C(=C/c3cn(C)c4ccccc34)SC2=S)cc1	MrgX1 antagonist -4.8 (no result: RGS4 pot, RGS4 inh)
C=CCNC(=O)COC(=O)c1ccc(Sc2nncn2C)c([N+](=O)[O-])c1	MrgX1 antagonist -5.2
CC(C)(C)c1ccccc1NC(=O)CN1C(=O)NC(Cc2ccccc2)C1=O (stereo not given)	none
CCC(C)[C@H](NC(=O)[C@@H]1CSC2c3ccccc3C(=O)N21)C(=O)NCc1ccco1 (stereo not given in full)	none
COC(=O)c1cccc(Cn2c(Cl)c(/C=N/NC(=O)c3ccco3)sc2=O)c1	none
CC1CCCCN1CC(=O)Nc1ccc(N2CCCCCC2)cc1 (stereo not given)	none
Cc1ccccc1-c1cc(C(=O)Nc2sc(C)c(C)c2C(N)=O)c2ccccc2n1	RGS4 inh 6.25
CCOc1ccc(N2C(=O)CC(Sc3nc(-c4cccs4)cc(C(F)(F)F)c3C#N)C2=O)cc1 (stereo not given)	MrgX1 antagonist -7.1
Cc1nnc2ccc(-c3cccc(NS(=O)(=O)c4ccccc4[N+](=O)[O-])c3)nn12	MrgX1 agonist 29
c1ccc(-c2nc(-n3nc4ccccc4n3)nc3ccccc23)cc1	RGS4 pot -7.2
Cc1ccccc1OCC(=O)Nc1ccc(N2CCN(C)CC2)c(Cl)c1	RGS4 pot -7.91
CCN(CC)S(=O)(=O)c1ccc(Nc2nc3ccccc3n3nnnc23)cc1	MrgX1 antagonist -6.79, MrgX1 PAM 13.8
COc1ccc(NC(=S)NNC(=O)c2ccco2)c(OC)c1	MrgX1 antagonist -5.34
Cc1ccc(C(=O)c2ccc([N+](=O)[O-])cc2)cc1	none
CSc1nnc2c(n1)[nH]c1c(C)cccc12	MrgX1 antagonist -4.7
O=C(NCc1ccco1)c1sc(=S)n2c1[nH]c(=O)c1ccccc12	MrgX1 agonist 57
Cn1nnnc1Sc1c(Cl)cccc1[N+](=O)[O-]	MrgX1 antagonist -5.6
CN(C)c1ccnc(N(Cc2ccccc2)Cc2ccccc2)c1C#N	RGS4 pot -11
CN(C)CCCN(C(=O)c1ccc(C(=O)c2ccccc2)cc1)c1nc2cc3c(cc2s1)OCCO3	RGS4 pot -8.8
CCCCC1CC(CSC(=N)N)OC1=O (stereo not given)	none
Cc1cccc(N2CCN(C(=O)c3ccc(-n4cncn4)c([N+](=O)[O-])c3)CC2)c1C	MrgX1 antagonist -4.9
CC(C)CCNC(=O)CSc1nnc(-c2ccc(S(=O)(=O)N3CCCC3)cc2)n1C	MrgX1 antagonist -5.4
COc1ccccc1NC(=O)c1cc(S(=O)(=O)N2CCCC2)cn1C	none
Cc1cccc(N2CCN(C(=O)c3ccc4nc(-c5ccco5)c(-c5ccco5)nc4c3)CC2C)c1 (stereo not given)	MrgX1 antagonist -7.6
O=C(C1CCC(Cn2c(=S)[nH]c3ccccc3c2=O)CC1)N1CCN(c2ccccn2)CC1 (stereo not given)	none
CCOc1ccc(OCCN2CCCCC2)cc1	none
CCOC(=O)c1ccc(NC(=O)Cn2ncc(Cl)c(Cl)c2=O)cc1	MrgX1 antagonist -5.2
CCCc1nc2ccccc2c(=O)n1NC(=O)c1c(O)c2ccccc2n(C)c1=O	MrgX1 PAM 10
Cc1nc(CSc2ccccc2)cc(=O)[nH]1	none
CN1CCc2cc3c(c4c2[C@H]1[C@H](O)c1ccccc1-4)OCO3	RGS4 pot -7.4
O=C(NN1C(=O)c2ccccc2NC1c1ccoc1)c1ccc([N+](=O)[O-])cc1 (stereo not given)	MrgX1 antagonist -4.6
COc1cc(-c2noc(C)c2/C=C/c2ccc(C(=O)O)cc2)cc(OC)c1OC	none
CN(C)N1C(N)=C(C#N)C(c2cccnc2)C2=C1CC(C)(C)CC2=O (stereo not given)	MrgX1 antagonist -4.8
NS(=O)(=O)c1ccc(CNC(=O)/C=C/c2ccc(Cl)c(Cl)c2)cc1	none
C=CCOc1ccc(/C=C/C(=O)OCC(=O)Nc2c(C)n(C)n(-c3ccccc3)c2=O)cc1	none
Cc1cc(=O)oc2cc(OCC(=O)OCC(=O)Nc3c(C)n(C)n(-c4ccccc4)c3=O)ccc12	MrgX1 antagonist -8.8
Cc1nc(-c2cc(C#N)c(Sc3cccc(C(F)(F)F)c3)nc2C)cs1	none
N#CC1=C(N)SC(N)=C(C#N)C1c1ccc(C(F)(F)F)cc1	none
Cc1nc(-c2cccc(Br)c2)ccc1C(=O)O	none
COc1cccc(-c2c(C(=O)N/N=C/c3ccc(C)s3)nnn2-c2nonc2N)c1	none
Cn1cc(/C=C/c2cc[n+](C)cc2)c2cc(F)ccc21	none
